Source: ChEMBL document CHEMBL1155362, “Synthesis, characterization and derivatization of some novel types of mono- and bis-imidazolidineiminothiones and imidazolidineiminodithiones with antitumor, antiviral, antibacterial and antifungal activities--part I” (Eur J Med Chem, 2009)
Active and inactive are the calls of the source. The calls are words filed in the database; no cut-off is given here.

Assays:
Coxsackievirus B4 = test: Antiviral activity against Coxsackievirus B4 infected african green monkey Vero cells at 10^-3 dilution of 5 mg/ml by plaque formation assay; type: functional
Outline: (§1)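 Compound dilutions prepared from a 5 mg/mL DMSO stock, using the maximum non-toxic dilution for Vero cells over 3 days; 0.1 mL virus (10³) mixed with 0.1 mL compound for 1 h at room temperature; mixture inoculated onto washed Vero monolayers in 12-well plates and adsorbed at 37 °C; 2× MEM/agarose overlay applied; read-out % reduction in plaque count versus untreated virus control.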

Escherichia coli = test: Antibacterial activity against Escherichia coli NCTC 10416 at 5 mg/ml by agar disk diffusion assay; type: functional; conditions: read-out: DIZ
Hepatovirus A = test: Antiviral activity against HAV infected african green monkey Vero cells at 10^-3 dilution of 5 mg/ml by plaque formation assay; type: functional; outline: as §1
Salmonella typhi = test: Antibacterial activity against Salmonella typhi NCIMB 9331 at 5 mg/ml by agar disk diffusion assay; type: functional, Salmonella enterica subsp. enterica serovar Typhi; conditions: Salmonella enterica, read-out: DIZ
Candida albicans = test: Antifungal activity against Candida albicans IMRU 3669 at 5 mg/ml by agar disk diffusion assay; type: functional; conditions: Candida albicans, IMRU 3669; read-out: DIZ
Outline: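 Fungi maintained on Czapek's Dox agar; agar well diffusion with 1 cm wells and […] of each concentration (1, 2.5, 5 mg/mL) in DMF; inhibition zone diameter measured.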

Staphylococcus aureus = test: Antibacterial activity against Staphylococcus aureus NCTC 7447 at 5 mg/ml by agar disk diffusion assay; type: functional; conditions: read-out: DIZ
Aspergillus niger = test: Antifungal activity against Aspergillus niger IMI 31726 at 5 mg/ml by agar disk diffusion assay; type: functional; conditions: read-out: DIZ
Human alphaherpesvirus 1 = test: Antiviral activity against HSV1 infected african green monkey Vero cells at 10^-3 dilution of 5 mg/ml by plaque formation assay; type: functional; outline: as §1
Bacillus subtilis = test: Antibacterial activity against Bacillus subtilis NCTC 1040 at 5 mg/ml by agar disk diffusion assay; type: functional; conditions: read-out: DIZ

`CCOc1ccc(N2C(=O)N(c3ccc4c(c3)Cc3ccccc3-4)C(=N)C2=S)cc1` was tested, and the Activity (Coxsackievirus B4) was “inactive”, the zone of inhibition at 5000 µg/mL (Escherichia coli) was 17 mm and the Activity (Hepatovirus A) was “inactive”. For the same compound, the zone of inhibition at 5000 µg/mL (Salmonella typhi) was 18 mm, the zone of inhibition at 5000 µg/mL (Candida albicans) was 15 mm and the zone of inhibition at 5000 µg/mL (Staphylococcus aureus) was 19 mm. It also gave a zone of inhibition at 5000 µg/mL (Aspergillus niger) of 20 mm, an Activity (Human alphaherpesvirus 1) of 50% and a zone of inhibition at 5000 µg/mL (Bacillus subtilis) of 17 mm.
